T cell HTS – modulates CD8 T cell binding to vesicles. 2C CD8+ T cell-vesicle binding, flow cytometry; active compounds read low. response (vesicle binding), % at 7 µM. 330,000 compounds, 0.068% hits;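 active = response, share of CD8 T cells binding vesicles, and their 90th percentile fluorescence all below set limits, cut at about 80% in these data, passing the limit was not always enough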;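 also: values below 100% mean blocked vesicle binding to the CD8+ T cells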
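Read-out – percent CD8+ FL2 mean versus row control · System – murine 2C transgenic CD8+ T lymphocytes · Times – 1.5 h cell–vesicle binding at 37 °C, then 20 min icy labelling · Control set – naked vesicles low, QL9 vesicles with vehicle high · Detection – cytometric PE anti-B7-1 and Alexa647 anti-CD8 signals after 1% paraformaldehyde fixation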
ALR H2O2 inh – blocks human ALR sulfhydryl oxidase activity. P55789. purified ALR, DTT oxidation, H2O2 HRP-luminol luminescence. inhibition, % (test concentration not listed). 290,000 compounds, 3.8% hits;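 active = mean replicate inhibition above about 79%, with every replicate also reaching it, limit read from the data; inconclusive = only one of the two criteria met; inactive = mean below limit and not every replicate reaching it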
Target sequence (P55789 whole entry, looked up): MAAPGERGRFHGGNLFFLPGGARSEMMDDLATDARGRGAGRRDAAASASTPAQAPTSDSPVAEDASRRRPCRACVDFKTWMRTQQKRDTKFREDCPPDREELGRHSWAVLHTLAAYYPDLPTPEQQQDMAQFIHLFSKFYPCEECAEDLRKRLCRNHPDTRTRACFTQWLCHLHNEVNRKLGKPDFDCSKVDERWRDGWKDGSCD
N-glyco inh – N-linked glycosylation inhibition. reporter increase, % at 12.5 µM. D54 ERlucT glycosylation luciferase reporter, 24 h; percent of 100 nM tunicamycin response. 360,000 compounds, 0.23% hits;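 active = mean luciferase reporter signal, scaled so untreated is 0 and the glycosylation-blocking control 100, at or above a set limit in every replicate; inconclusive = mean reaches the limit but not every replicate does; inactive = mean below the limit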;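 also: luciferase carries N-glycosylation sites so blocking glycosylation raises the light; 0% = median of neutral control wells and 100% = median of 100 nM tunicamycin wells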
An asterisk follows results filed as active; i = inactive; ? = inconclusive; . = no result shown. Many of the other results were omitted from the sample, so hits are more common in it than they were.

SMILES	T cell HTS	ALR H2O2 inh	N-glyco inh
Cc1cccc2sc(NNC(=O)C3COc4ccccc4O3)nc12 (configuration not stated)	248	100*	3
Cc1ccc2c(c1)[C@H]1[C@H](CO2)[C@H](c2ccccc2)[C@]2(C)C(=O)Nc3ccc(Cl)cc3C(=O)N12	397	4	13
Nc1ccn([C@@H]2O[C@H](C(=O)N[C@H](COC=O)Cc3ccccc3)[C@@H](O)[C@H]2O)c(=O)n1	.	.	0
NC(=O)NC(Cc1ccccc1)C(=O)N1CCN(S(=O)(=O)c2ccc(Cl)cc2)CC1 (configuration not stated)	373	-3	1
O=C(CSc1nc(=O)n(CCCN2CCOCC2)c2c1CCC2)Nc1ccc(F)cc1	320	98*	-2
CC(=O)Nc1ccc(S(=O)(=O)N(C)c2ccc(O)cc2)cc1	253	98*	0
CN(C)c1ccc(NC(=S)NC23CC4CC(CC(C4)C2)C3)cc1	222	.	-7
NNC(=O)c1cccc(COc2ccccc2Br)c1	151	98*	-3
COc1ccc(-c2nn(Cc3ccccc3)cc2C(=O)N2CCN(c3ccccn3)CC2)cc1OC	202	0	1
O=C(CSc1ccccc1C(=O)N1CCN(c2ccccc2)CC1)N1CCCC1	882	98*	-1
Cc1ccc(NC(=S)NCCc2c[nH]c3ccccc23)c(C)c1	70	-1	-1
CC1=Nc2ccc(C)cc2/C1=C/c1c(N)n2nc(CC(=O)N3CCOCC3)sc2nc1=O	425	7	3
Cc1onc(-c2ccccc2Cl)c1C(=O)O/N=C(\N)c1ccc([N+](=O)[O-])o1	438	-68	5
Cc1ncoc1C(=O)NC1CCCc2c1cnn2-c1ccc(C(C)(C)C)cc1 (configuration not stated)	.	.	-5
Cc1ccc(C)c(OCC(O)CNC2CCCC2)c1 (configuration not stated)	217	.	-2
C=Cc1ccc(C(=O)N2CCCC(Nc3ccc4c(c3)OCCO4)C2)cc1 (configuration not stated)	.	.	-1
Cc1c(C)c2cc(Cl)c(OCC(=O)NC3CC(C)(C)NC(C)(C)C3)cc2oc1=O	526	-5	15
CCc1c(C)sc(NC(=O)c2cc(C(C)C)on2)c1C#N	328	6	1
COc1ccccc1C(NC(=O)CC(C)C)c1c(O)ccc2ccccc12 (configuration not stated)	192	-105	-3
CC1CC(C)CN(C(=O)CNS(=O)(=O)c2ccc(Br)s2)C1 (configuration not stated)	809	.	-2
COc1c(O)cc2oc(-c3ccc(O)cc3)cc(=O)c2c1O	538	94*	-12
CCOc1cc(CNc2cccc3[nH]c(C)nc23)ccc1OC	660	98*	7
O=C(O)c1cc(-c2ccccc2Cl)n(-c2cccc(Cl)c2)n1	231	.	1
Cc1ccc(SCC(=O)OCc2csc(CC(=O)Nc3ccccc3C)n2)cc1C	372	99*	0
NC(=O)c1ccc(NC(=O)COC(=O)c2c[nH]c3ccccc23)cc1	.	.	2
SMILES	T cell HTS	ALR H2O2 inh	N-glyco inh
O=C(O)c1ccccc1NC(c1ccccc1)c1ccc(Cl)cc1 (configuration not stated)	278	91*	-2
O=c1c2ccccc2cnn1Cc1n[nH]c(=S)n1-c1cc(Cl)cc(Cl)c1	265	33	5
COc1ccccc1N1CCN(/N=C\c2ccccc2)CC1	162	22	0
CC(=O)Nc1cccc(N=NN2CCOCC2)c1	422	7	1
CCCCCCSc1cccc(-c2nc3ccc(Cl)cn3c2NCc2ccccc2)c1	.	.	-4
C=CCc1cc(OC)ccc1OCCCCn1cncn1	128	-7	0
COc1ccc(C(=O)Nc2ccccc2N2CCOCC2)cc1S(=O)(=O)N1CCCC1	271	5	2
O=C(NC(=S)NCCCN1CCOCC1)c1ccc(Br)cc1	303	24	4
CC(C)CC(=O)Nc1nnc(S(=O)(=O)N(C)Cc2ccco2)s1	606	-3	-1
Cc1cc(C)c(-c2nc3ccccc3s2)[nH]1	464	3	-1
CCc1cc(-c2n[nH]c(=S)n2-c2cccc(C)c2)cs1	423	85*	0
CCCCOc1ccc(C(=S)N2CCC(C(N)=O)CC2)cc1	180	-31	-1
COC(=O)c1nc(NC(=O)c2cc(OC)c(OC)c(OC)c2)n[nH]1	176	98*	1
O=C(NCCS(=O)(=O)N1CCN(c2cccc(Cl)c2)CC1)C1CCCC1	283	4	-2
Cc1cc(C)nc(Nc2n[nH]c(-c3ccc(N)cc3)n2)n1	987	99*	-8
Cc1cc(C)c(S(=O)(=O)N(C)CC(=O)N2CCCC2)c(C)c1	.	.	34*
Cc1ccc(-c2ccc(C)c(N)c2C)c(C)c1N	410	83*	1
COc1ccc(CNc2ccc(C)c(C)c2)cc1	84	36	1
CCOC(=O)C1CCN(c2c(N3CCN(Cc4ccccc4)CC3)c(=O)c2=O)CC1	296	0	28*
O=C(O)c1cccc(-n2cccc2/C=C2/SC(=O)N(CC(=O)N3CCCC3)C2=O)c1	204	.	2
COc1ccc(C(=O)COC(=O)c2sc(C)nc2C)cc1OC	321	67	-1
COc1ccc(OC)c(-c2cc(C(=O)NCCCn3ccnc3)no2)c1	344	-21	2
COc1cccc(-c2cc3c(c4c2ccn4C)C2CCC3C2)c1 (configuration not stated)	.	.	-9
O=C(O)CCc1ccc(-c2cccs2)n1CCC(=O)O	193	-11	1
C/C(CC(=O)Nc1cccc2c1CCCC2)=N\NC=O	177	-1	1
SMILES	T cell HTS	ALR H2O2 inh	N-glyco inh
O=C(CC(=O)c1ccccc1)Nc1cccnc1Cl	222	33	-2
COc1ccccc1S(=O)(=O)Cc1ccc(C(=O)N2CCCC2)o1	396	93*	-1
O=c1cc(-c2ccc(O)c(O)c2)oc2cc(O)c(C3OC(CO)C(O)C(O)C3O)c(O)c12 (configuration not stated)	244	99*	0
COc1cc(C2Nc3ccccc3C(=O)N2c2ccccc2OC)ccc1O (configuration not stated)	221	29	3
COCCNC(=O)CS(=O)Cc1nc(-c2ccccc2C)oc1C (configuration not stated)	496	98*	-1
O=C(NCC(c1ccco1)N1CCN(c2ccccc2)CC1)c1ccco1 (configuration not stated)	183	42	3
COC(=O)CSc1nnc(C)c(=O)[nH]1	419	-6	1
Cn1ccnc1SCC(=O)Nc1ccc2ccccc2c1	382	11	-11
O=C(N1CCN=C1SCc1cccnc1)C12CC3CC(CC(C3)C1)C2	206	99*	-3
O=C(OCC(=O)N1CCc2ccccc2C1)c1c(F)cccc1Cl	347	.	-7
COC(=O)COc1ccccc1C(N)=O	402	-9	1

Compound activity from PubChem.
